Source: ChEMBL document CHEMBL4834396, “Molecular Recognition and Imaging of Human Telomeric G-Quadruplex DNA in Live Cells: A Systematic Advancement of Thiazole Orange Scaffold To Enhance Binding Specificity and Inhibition of Gene Expression” (J Med Chem, 2021)
Activity calls are given as the source filed them. No cut-off for these calls is given here.

Experiments:
DNA = assay: Binding affinity to ds26 DNA (unknown origin) assessed as equilibrium binding constant at 5 uM at 25 degreeC by […]; assay type: nucleic-acid assay
Procedure, shortened: (§1)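 Fluorescence titration: ligand 5 μM in 10 mM Tris-HCl pH 7.4 with 60 mM KCl, nucleic acid added until saturation, 25 °C. Keq from nonlinear fit of F/F0 to an independent-site model.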

rRNA = assay: Binding affinity to rRNA (unknown origin) assessed as equilibrium binding constant at 5 uM at 25 degreeC […]; assay type: nucleic-acid assay; procedure, shortened: as §1
Quadruplex DNA [1] = assay: Binding affinity to c-myc promoter G-quadruplex DNA Pu22 (unknown origin) assessed as equilibrium binding constant at 5 uM at 25 degreeC by […]; assay type: nucleic-acid assay; procedure, shortened: as §1
Quadruplex DNA [2] = assay: Binding affinity to telomeric Telo21 G-quadruplex DNA (unknown origin) assessed as equilibrium binding constant at 5 uM at 25 degreeC by […]; assay type: nucleic-acid assay
Procedure, shortened: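 Fluorescence titration: ligand at 5 μM in 10 mM Tris-HCl, pH 7.4, with 60 mM KCl, 25 °C. DNA was added slowly until saturation. Keq was obtained by nonlinear fitting of F/F0 to an independent-site model.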

Quadruplex DNA [3] = assay: Binding affinity to telomeric Htg24 G-quadruplex DNA (unknown origin) assessed as equilibrium binding constant at 5 uM at 25 degreeC by […]; assay type: nucleic-acid assay; procedure, shortened: as §1
[4] = Water solubility of compound at 25 degreeC; assay type: physicochemical
Procedure, shortened: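 Solubility in water measured at 25 °C.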

Quadruplex DNA [5] = assay: Stabilization of telomeric Htg24 G-quadruplex DNA (unknown origin) assessed as inhibition of DNA amplification at 20 uM by PCR analysis; assay type: nucleic-acid assay
Procedure, shortened: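 Taq polymerase stop assay: Htg24 or its non-G4 mutant template (5 μM) with 2 μM of each oligomer, […] and ligand at 0–20 μM. Cycling was 94 °C for 5 min, then 30 cycles of 94/56/72 °C at 30 s each. Products were resolved on 15% PAGE and stained with SYBR Gold.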

HeLa [6] = assay: Downregulation of hTERT mRNA expression in human HeLa cells at 5 to 20 uM by qRT-PCR analysis; assay type: functional, cell-based; conditions: dose 5-20 µM
Procedure, shortened: (§2)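 HeLa cells were treated with graded compound concentrations, then incubated 36 h. RNA was extracted with Trizol/chloroform, reverse transcribed and quantified by qRT-PCR. GAPDH served as internal control, with relative expression by the ΔΔCt method; three independent experiments, mean ± SD.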

HeLa [7] = assay: Downregulation of hTERC mRNA expression in human HeLa cells at 5 to 20 uM by qRT-PCR analysis; assay type: functional, cell-based; conditions: dose 5-20 µM; procedure, shortened: as §2
HeLa [8] = assay: Induction of cellular senescence in human HeLa cells assessed as positive SA-beta-Gal cells at 0.5 to 4 uM incubated for 18 days by inverted fluorescence microscopic analysis; assay type: functional, cell-based; conditions: dose 0.5-4 µM, time 18.0 day
Procedure, shortened: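 HeLa cells were exposed to compound for 18 days, with drug-containing medium replaced every three days. Cells were then fixed 15 min at room temperature and stained for β-galactosidase at 37 °C overnight. Stained cells were examined under an inverted microscope.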

Quadruplex DNA [9] = assay: Displacement of 2-((E)-4-(Dimethylamino)styryl)-1-methyl-4-((Z)-(3-(3-morpholinopropyl)benzo[d]thiazol-2(3H)-ylidene)methyl)quinolin-1-ium iodide from telomeric Htg24 G4 quadruplex DNA in human U87 cells assessed as decrease in fluorescence intensity at 5 to 20 uM by competition binding assay; assay type: cell-based; conditions: dose 5-20 µM
Procedure, shortened: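 Live U87 cells were stained with probe at 5 μM plus DAPI and co-treated with BRACO19 at 5, 10, 15 or 20 μM. Confocal imaging used excitation at 488 or 571 nm for the probe and 402 nm for DAPI. Nuclear spot intensity was compared across concentrations.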

Quadruplex DNA [10] = assay: Binding affinity to telomeric Htg24 G-quadruplex DNA (unknown origin) assessed as fluorescence quantum yield by fluorescence spectrophotometric method; assay type: nucleic-acid assay
Procedure, shortened: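 Fluorescence quantum yield determined against fluorescein (Φ = 0.95) in 1% NaOH ethanol. Five increasing ligand concentrations added to fixed DNA, with absorbance and emission recorded for each.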

Quadruplex DNA [11] = assay: Binding affinity to telomeric Htg24 G-quadruplex DNA (unknown origin) assessed as emission wavelength at 480 to 483 nm at pH 7.4 by spectrophotometric method; assay type: nucleic-acid assay
PC-3 = assay: Antiproliferative activity against human PC-3 cells assessed as reduction in cell viability […] by MTT assay; assay type: functional, cell-based
HepG2 = assay: Antiproliferative activity against human HepG2 cells assessed as reduction in cell viability […] by MTT assay; assay type: functional, cell-based
MCF7 = assay: Antiproliferative activity against human MCF7 cells assessed as reduction in cell viability […] by MTT assay; assay type: functional, cell-based
U-87 MG = assay: Antiproliferative activity against human U87 cells assessed as reduction in cell viability […] by MTT assay; assay type: functional, cell-based, U-87MG ATCC
HeLa [12] = assay: Antiproliferative activity against human HeLa cells assessed as reduction in cell viability […] by MTT assay; assay type: functional, cell-based
16HBE14o- = assay: Cytotoxicity against human 16HBE14o- cells assessed as cell viability incubated for 48 hrs by MTT assay; assay type: cell-based; conditions: 36 h, in the assay text read “36 hrs” for “48 hrs”
Procedure, shortened: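 Cells were plated and grown 48 h at 37 °C, 5% CO2, in DMEM with 10% FBS. They were then given graded ligand concentrations for 36 h and treated with MTT (5 mg/ml) for 4 h in the dark. Formazan was dissolved in DMSO and absorbance read at 577 nm. IC50 was taken from a sigmoidal dose–response fit; three independent experiments.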

Quadruplex DNA [13] = assay: Binding affinity to telomeric Htg24 G-quadruplex DNA (unknown origin) assessed as stroke shift under at 480 to 483 nm at pH 7.4 by spectrophotometric method

## CSc1ccc(/C=C/c2cc(/C=C3\Sc4ccccc4N3CCCN3CCC(C)CC3)c3ccccc3[n+]2C)cc1.[I-]
DNA
  Kb: 755000 M⁻¹
rRNA
  Kb: 787000 M⁻¹
Quadruplex DNA [1]
  Kb: 766000 M⁻¹
Quadruplex DNA [2]
  Kb: 650000 M⁻¹
Quadruplex DNA [3]
  Kb: 689000 M⁻¹
[4]
  solubility: 98.4 µM

## C[n+]1c(/C=C/c2ccc(N(c3ccccc3)c3ccccc3)cc2)cc(/C=C2\Sc3ccccc3N2CCCN2CCOCC2)c2ccccc21.[I-]
DNA
  Kb: 272000 M⁻¹
Quadruplex DNA [1]
  Kb: 645000 M⁻¹
Quadruplex DNA [2]
  Kb: 523000 M⁻¹
Quadruplex DNA [3]
  Kb: 490000 M⁻¹
[4]
  solubility: 70.7 µM

## CC1CCN(CCCN2/C(=C/c3cc(/C=C/c4ccc(O)cc4)[n+](C)c4ccccc34)Sc3ccccc32)CC1.[I-]
Quadruplex DNA [1]
  Kb: 550000 M⁻¹
[4]
  solubility: 147 µM

## CN(C)c1ccc(Nc2c3ccc(NC(=O)CCN4CCCC4)cc3nc3cc(NC(=O)CCN4CCCC4)ccc23)cc1
Quadruplex DNA [5]
  Activity: Active
HeLa [6]
  Activity: Active
HeLa [7]
  Activity: Active
HeLa [8]
  Activity: Active
Quadruplex DNA [9]
  Activity: Active

## CC1CCN(CCCN2/C(=C/c3cc(/C=C/c4ccc(N(C)C)cc4)[n+](C)c4ccccc34)Sc3ccccc32)CC1.[I-]
Quadruplex DNA [5]
  Activity: Active
rRNA
  Kb: 840000 M⁻¹
Quadruplex DNA [10]
  Activity: 0.317
Quadruplex DNA [11]
  Activity: 648 nm
HeLa [6]
  Activity: Active
HeLa [7]
  Activity: Active
PC-3
  IC50: 14.6 µM
HepG2
  IC50: 11 µM
MCF7
  IC50: 12.6 µM
U-87 MG
  IC50: 14.7 µM
HeLa [12]
  IC50: 21.2 µM
16HBE14o-
  IC50: 34.8 µM
[4]
  solubility: 105 µM
Quadruplex DNA [13]
  Activity: 165 nm

## C[n+]1c(/C=C/c2ccc(O)cc2)cc(/C=C2\Sc3ccccc3N2CCCN2CCOCC2)c2ccccc21.[I-]
Quadruplex DNA [2]
  Kb: 965000 M⁻¹
[4]
  solubility: 167 µM

## C[n+]1c(/C=C/c2ccc(C#N)cc2)cc(/C=C2\Sc3ccccc3N2CCCN2CCOCC2)c2ccccc21.[I-]
DNA
  Kb: 379000 M⁻¹
rRNA
  Kb: 501000 M⁻¹
Quadruplex DNA [1]
  Kb: 443000 M⁻¹
Quadruplex DNA [2]
  Kb: 722000 M⁻¹
Quadruplex DNA [3]
  Kb: 505000 M⁻¹
[4]
  solubility: 83 µM

## CC1CCN(CCCN2/C(=C/c3cc(/C=C/c4ccc(C#N)cc4)[n+](C)c4ccccc34)Sc3ccccc32)CC1.[I-]
rRNA
  Kb: 786000 M⁻¹
Quadruplex DNA [1]
  Kb: 983000 M⁻¹
Quadruplex DNA [2]
  Kb: 957000 M⁻¹
Quadruplex DNA [3]
  Kb: 902000 M⁻¹
[4]
  solubility: 82.7 µM

## CC1CCN(CCCN2/C(=C/c3cc(/C=C/c4ccc(N(c5ccccc5)c5ccccc5)cc4)[n+](C)c4ccccc34)Sc3ccccc32)CC1.[I-]
DNA
  Kb: 154000 M⁻¹
Quadruplex DNA [1]
  Kb: 907000 M⁻¹
Quadruplex DNA [2]
  Kb: 785000 M⁻¹
Quadruplex DNA [3]
  Kb: 722000 M⁻¹
[4]
  solubility: 77.2 µM

## CSc1ccc(/C=C/c2cc(/C=C3\Sc4ccccc4N3CCCN3CCOCC3)c3ccccc3[n+]2C)cc1.[I-]
Quadruplex DNA [5]
  Activity: inactive
DNA
  Kb: 657000 M⁻¹
rRNA
  Kb: 764000 M⁻¹
Quadruplex DNA [1]
  Kb: 486000 M⁻¹
Quadruplex DNA [2]
  Kb: 301000 M⁻¹
Quadruplex DNA [3]
  Kb: 325000 M⁻¹
HeLa [6]
  Activity: inactive
HeLa [7]
  Activity: inactive
PC-3
  IC50: 91.1 µM
HepG2
  IC50: 96.5 µM
MCF7
  IC50: 105 µM
U-87 MG
  IC50: 96.8 µM
HeLa [12]
  IC50: 90.3 µM
16HBE14o-
  IC50: 58 µM
[4]
  solubility: 87.3 µM
